Measurements reported in ChEMBL document CHEMBL1140051, “Discovery of novel Cdc25 phosphatase inhibitors with micromolar activity based on the structure-based virtual screening” (J Med Chem, 2008).

Target: T1, M-phase inducer phosphatase 1 (Homo sapiens) (UniProt P30304)
T1 sequence (whole entry): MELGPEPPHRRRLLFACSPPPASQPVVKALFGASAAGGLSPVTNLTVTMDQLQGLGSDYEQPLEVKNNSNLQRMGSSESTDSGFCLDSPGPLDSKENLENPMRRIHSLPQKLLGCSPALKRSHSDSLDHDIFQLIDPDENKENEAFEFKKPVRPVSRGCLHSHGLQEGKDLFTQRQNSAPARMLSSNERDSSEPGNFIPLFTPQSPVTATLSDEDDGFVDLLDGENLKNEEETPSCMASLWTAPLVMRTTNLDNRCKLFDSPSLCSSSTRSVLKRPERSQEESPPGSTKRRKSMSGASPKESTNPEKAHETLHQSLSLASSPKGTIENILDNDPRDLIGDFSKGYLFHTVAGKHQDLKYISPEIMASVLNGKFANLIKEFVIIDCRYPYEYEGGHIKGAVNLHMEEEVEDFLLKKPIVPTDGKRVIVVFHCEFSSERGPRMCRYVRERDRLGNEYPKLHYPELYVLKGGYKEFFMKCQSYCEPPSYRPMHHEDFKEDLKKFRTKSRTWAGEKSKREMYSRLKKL
Assay: Inhibition of Cdc25A (336-523) expressed in Escherichia coli at 50 uM

| SMILES | inhibition [%] |
| --- | --- |
| COc1ccc(-n2nnc(SCC(=O)c3ccc(O)c(O)c3)n2)cc1 | > 70 |
| N#CC1=C(S)N(c2ccccc2)C(/C=C/c2ccc(-c3ccc(Cl)cc3)o2)NC1=O (configuration not stated) | > 70 |
| C=CCn1c(SCC(=O)c2ccc(O)c(O)c2)nnc1-c1cccc(Cl)c1 | > 70 |
| Cc1ccc(NC2=NC(=O)/C(=C/C=C/c3ccco3)S2)cc1C | > 70 |
| Cc1ccc(-c2nnc(SCC(=O)c3ccc(O)c(O)c3)n2-c2ccc(Cl)cc2)cc1 | > 70 |

Test system: not listed separately
Assay: Inhibition of Cdc25A R501K mutant

| SMILES | IC50 [µM] |
| --- | --- |
| COc1ccc(-n2nnc(SCC(=O)c3ccc(O)c(O)c3)n2)cc1 | 6.09 |

Target: T2, M-phase inducer phosphatase 1 (Homo sapiens, UniProt P30304)
T2 sequence (P30304 whole entry): T1 sequence (whole entry)
Assay: Binding affinity to Cdc25A (336-523) expressed in Escherichia coli by steady-state kinetic assay

| SMILES | Ki [µM] |
| --- | --- |
| COc1ccc(-n2nnc(SCC(=O)c3ccc(O)c(O)c3)n2)cc1 | 20.4 |
| Cc1ccc(/N=C2N=C(O)/C(=C/C=C/c3ccco3)S\2)cc1C | 21.4 |
| N#CC1=C(S)N(c2ccccc2)C(/C=C/c2ccc(-c3ccc(Cl)cc3)o2)NC1=O (configuration not stated) | 29.2 |

Target: T2, M-phase inducer phosphatase 1
Assay: Inhibition of Cdc25A (336-523) expressed in Escherichia coli
Method in brief: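 Inhibitor added in DMSO. 20 min at room temperature, stopped with 1 mM orthovanadate (final). IC50 determined at least three times and averaged.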

| SMILES | IC50 [µM] |
| --- | --- |
| COc1ccc(-n2nnc(SCC(=O)c3ccc(O)c(O)c3)n2)cc1 | 4.07 |
| Cc1ccc(/N=C2N=C(O)/C(=C/C=C/c3ccco3)S\2)cc1C | 4.27 |
| N#CC1=C(S)N(c2ccccc2)C(/C=C/c2ccc(-c3ccc(Cl)cc3)o2)NC1=O (configuration not stated) | 3.31 |
| C=CCn1c(SCC(=O)c2ccc(O)c(O)c2)nnc1-c1cccc(Cl)c1 | 3.28 |
| CC1=C(SCCO)C(=O)c2ccccc2C1=O | 4.56 |

Test system: not listed separately
Assay: Inhibition of Cdc25B R544A mutant

| SMILES | IC50 [µM] |
| --- | --- |
| COc1ccc(-n2nnc(SCC(=O)c3ccc(O)c(O)c3)n2)cc1 | 16 |

Test system: not listed separately
Assay: Inhibition of Cdc25A R501A mutant

| SMILES | IC50 [µM] |
| --- | --- |
| COc1ccc(-n2nnc(SCC(=O)c3ccc(O)c(O)c3)n2)cc1 | 12.1 |

Target: T3, M-phase inducer phosphatase 2 (Homo sapiens) (UniProt P30305)
T3 sequence (whole entry): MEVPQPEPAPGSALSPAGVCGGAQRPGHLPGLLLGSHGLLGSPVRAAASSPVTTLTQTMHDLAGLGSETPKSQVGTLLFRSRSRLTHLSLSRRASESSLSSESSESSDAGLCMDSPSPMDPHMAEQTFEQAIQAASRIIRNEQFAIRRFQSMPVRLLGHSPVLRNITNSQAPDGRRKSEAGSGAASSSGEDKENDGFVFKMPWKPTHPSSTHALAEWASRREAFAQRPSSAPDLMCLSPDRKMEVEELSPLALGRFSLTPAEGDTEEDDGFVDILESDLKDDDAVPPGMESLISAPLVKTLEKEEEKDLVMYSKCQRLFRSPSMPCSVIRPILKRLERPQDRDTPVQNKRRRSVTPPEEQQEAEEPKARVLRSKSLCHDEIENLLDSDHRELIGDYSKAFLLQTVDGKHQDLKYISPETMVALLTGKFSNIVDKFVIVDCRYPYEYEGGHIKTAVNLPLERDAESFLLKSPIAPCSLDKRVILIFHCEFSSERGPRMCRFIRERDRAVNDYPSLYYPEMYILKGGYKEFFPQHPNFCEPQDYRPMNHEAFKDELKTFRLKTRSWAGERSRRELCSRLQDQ
Assay: Inhibition of Cdc25B (378-566) expressed in Escherichia coli at 50 uM

| SMILES | inhibition [%] |
| --- | --- |
| COc1ccc(-n2nnc(SCC(=O)c3ccc(O)c(O)c3)n2)cc1 | > 70 |
| N#CC1=C(S)N(c2ccccc2)C(/C=C/c2ccc(-c3ccc(Cl)cc3)o2)NC1=O (configuration not stated) | > 70 |
| C=CCn1c(SCC(=O)c2ccc(O)c(O)c2)nnc1-c1cccc(Cl)c1 | > 70 |
| Cc1ccc(NC2=NC(=O)/C(=C/C=C/c3ccco3)S2)cc1C | > 70 |
| Cc1ccc(-c2nnc(SCC(=O)c3ccc(O)c(O)c3)n2-c2ccc(Cl)cc2)cc1 | > 70 |

Test system: not listed separately
Assay: Inhibition of Cdc25B R544K mutant

| SMILES | IC50 [µM] |
| --- | --- |
| COc1ccc(-n2nnc(SCC(=O)c3ccc(O)c(O)c3)n2)cc1 | 17.4 |

Target: T4, M-phase inducer phosphatase 2 (Homo sapiens, UniProt P30305)
T4 sequence (P30305 whole entry): T3 sequence (whole entry)
Assay: Inhibition of Cdc25B (378-566) expressed in Escherichia coli

| SMILES | IC50 [µM] |
| --- | --- |
| COc1ccc(-n2nnc(SCC(=O)c3ccc(O)c(O)c3)n2)cc1 | 14.2 |
| Cc1ccc(/N=C2N=C(O)/C(=C/C=C/c3ccco3)S\2)cc1C | 5.44 |
| N#CC1=C(S)N(c2ccccc2)C(/C=C/c2ccc(-c3ccc(Cl)cc3)o2)NC1=O (configuration not stated) | 12.6 |
| C=CCn1c(SCC(=O)c2ccc(O)c(O)c2)nnc1-c1cccc(Cl)c1 | 4.67 |
| CC1=C(SCCO)C(=O)c2ccccc2C1=O | 23.6 |
